Results: ChEMBL document CHEMBL1139836, “Development of orally bioavailable and CNS penetrant biphenylaminocyclopropane carboxamide bradykinin B1 receptor antagonists” (J Med Chem, 2007)
The source made the active and inactive calls.

Assays:
Mus musculus [1] = assay: Effect on complete Freund's adjuvant-induced hypersensitivity in mouse at 60 mg/kg, po; assay type: functional, organism-based; parameters: dose 60 mg/kg
Outline: (§1)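 Humanized B1 knock-in mice and wild-type mice, 8-13 weeks old. Injected intraplantar with 30 µL of 50% CFA; 24 h later tested for von Frey tactile threshold (Dixon up-down). Then dosed po at 6, 20 or 60 mg/kg or vehicle (0.5% methylcellulose with 10 mg/mL malic acid, pH 4, 10 mL/kg). Paw withdrawal threshold read at 60 min. Two-way repeated-measures ANOVA with Tukey test.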

B1 bradykinin receptor [2] = molecular target: T1, B1 bradykinin receptor (Homo sapiens, UniProt P46663); assay: Plasma concentration in hB1 knock-in-mouse at 20 mg/kg, po after 1 hr; assay type: ADME, organism-based; parameters: dose 20 mg/kg, route oral
T1 sequence (P46663 whole entry): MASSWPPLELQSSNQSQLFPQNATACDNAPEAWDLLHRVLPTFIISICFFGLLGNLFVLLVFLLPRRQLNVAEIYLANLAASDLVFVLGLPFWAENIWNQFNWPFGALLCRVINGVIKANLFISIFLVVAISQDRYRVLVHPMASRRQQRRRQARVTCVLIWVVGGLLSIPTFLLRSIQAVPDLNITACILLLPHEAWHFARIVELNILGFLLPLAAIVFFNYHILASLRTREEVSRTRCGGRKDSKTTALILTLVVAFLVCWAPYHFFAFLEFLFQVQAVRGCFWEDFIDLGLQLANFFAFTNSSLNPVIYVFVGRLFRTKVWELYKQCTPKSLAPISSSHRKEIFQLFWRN
Outline: (§2)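 hB1 knock-in mice with CFA paw inflammation, dosed po at 6, 20 or 60 mg/kg in 0.5% methylcellulose with 10 mg/mL malic acid, pH 4. Plasma collected 60 min after dosing, following behavioural testing.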

Mus musculus [3] = assay: Effect on complete Freund's adjuvant-induced hypersensitivity in mouse at 20 mg/kg, po; assay type: functional, organism-based; parameters: dose 20 mg/kg; outline: as §1
[4] = Half life in rhesus monkey at 3 mg/kg, po and 1 mg/kg, iv; assay type: ADME, organism-based, Macaca mulatta; conditions: in vivo
Outline: (§3)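 Rhesus monkeys, n = 2, dosed orally at 3 mg/kg and iv at 1 mg/kg. F%, half-life in hours, clearance in mL/min/kg.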

[5] = Stability in dog liver microsomes; assay type: ADME, Canis lupus familiaris, Microsome
[6] = molecular target: T2, B1 bradykinin receptor (Homo sapiens) (UniProt P46663); assay: Reversal of complete Freund's adjuvant-induced hyperalgesia in orally dosed hB1 knock-in-mouse; assay type: functional, organism-based; outline: as §1
T2 sequence (whole entry): T1 sequence (P46663 whole entry)

[7] = Ratio of drug level in brain against plasma in African green monkey at 2 mg/kg, iv; conditions: read-out: BPR
[8] = Oral bioavailability in rhesus monkey at 3 mg/kg, po and 1 mg/kg, iv; assay type: ADME, organism-based, Macaca mulatta; conditions: in vivo; outline: as §3
Liver microsomes [9] = assay: Stability in rat liver microsomes; assay type: ADME, Microsome
[10] = Oral bioavailability in Mongrel dog at 3 mg/kg, po and 1 mg/kg, iv; assay type: ADME, organism-based, Canis lupus familiaris; conditions: in vivo
Outline: (§4)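 Mongrel dogs, n = 2, dosed orally at 3 mg/kg and iv at 1 mg/kg. F%, half-life in hours, clearance in mL/min/kg.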

B1 bradykinin receptor [11] = molecular target: T1, B1 bradykinin receptor; assay: Plasma concentration in hB1 knock-in-mouse at 6 mg/kg, po after 1 hr; assay type: ADME, organism-based; parameters: dose 6 mg/kg, route oral; outline: as §2
[12] = Stability in monkey hepatocytes; assay type: ADME, cell-based, Macaca mulatta, Hepatocyte; conditions: rhesus monkey
[13] = Oral bioavailability in Sprague-Dawley rat at 10 mg/kg, po and 2 mg/kg, iv; assay type: ADME, organism-based; conditions: in vivo
Outline: (§5)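 Sprague-Dawley rats, n = 3, dosed orally at 10 mg/kg and iv at 2 mg/kg. F% from oral versus iv exposure; half-life in hours, clearance in mL/min/kg.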

[14] = Half life in Sprague-Dawley rat at 10 mg/kg, po and 2 mg/kg, iv; assay type: ADME, organism-based; conditions: in vivo; outline: as §5
Mus musculus [15] = assay: Effect on complete Freund's adjuvant-induced hypersensitivity in mouse at 6 mg/kg, po; assay type: functional, organism-based; parameters: dose 6 mg/kg; outline: as §1
Rhesus monkey = assay: Antidepressor effect in iv dosed rhesus monkey measured as blockade of DAK-induced blood pressure response; assay type: functional, Macaca mulatta
Outline: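 Conscious rhesus monkeys primed with LPS 20 µg/kg iv and given 2 h equilibration. Baseline depressor response to des-Arg10-kallidin 0.3 µg/kg iv measured twice. Antagonist given as rising iv bolus doses of 3, 10, 30 and 100 µg/kg, each 5 min before a DAK challenge, with the fall in mean arterial pressure recorded. Plasma sampled 2 min after each dose. Crossover against vehicle, n = 3.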

[16] = Clearance in Mongrel dog at 3 mg/kg, po and 1 mg/kg, iv; assay type: ADME, organism-based, Canis lupus familiaris; conditions: in vivo; outline: as §4
[17] = Stability in rat hepatocytes; assay type: ADME, cell-based, Hepatocyte
Liver microsomes [18] = assay: Stability in human liver microsomes; assay type: ADME, Microsome
[19] = Clearance in Sprague-Dawley rat at 10 mg/kg, po and 2 mg/kg, iv; assay type: ADME, organism-based; conditions: in vivo; outline: as §5
[20] = Stability in monkey liver microsomes; assay type: ADME, Macaca mulatta, Microsome; conditions: rhesus monkey
[21] = Clearance in rhesus monkey at 3 mg/kg, po and 1 mg/kg, iv; assay type: ADME, organism-based, Macaca mulatta; conditions: in vivo; outline: as §3
B1 bradykinin receptor [22] = molecular target: T1, B1 bradykinin receptor; assay: Plasma concentration in hB1 knock-in-mouse at 60 mg/kg, po after 1 hr; assay type: ADME, organism-based; parameters: dose 60 mg/kg, route oral; outline: as §2
[23] = Half life in Mongrel dog at 3 mg/kg, po and 1 mg/kg, iv; assay type: ADME, organism-based, Canis lupus familiaris; conditions: in vivo; outline: as §4
[24] = Stability in human hepatocytes; assay type: ADME, cell-based, Hepatocyte

In the case of `COC(=O)c1c(Cl)cccc1-c1ccc([C@@H](C)NC(=O)C2(NC(=O)C(F)(F)F)CC2)c(F)c1` [MK0686], the Activity (Mus musculus [1]) was “inactive”, the concentration at 1 h (B1 bradykinin receptor [2]) was 3.5 µM and the Activity (Mus musculus [3]) was “inactive”. For the same compound, the half-life [4] was 1.7 h, the Stability [5] was “Stable” and the ED50 [6] was 9.76 mg/kg. The Kp [7] was 0.4, the bioavailability [8] was 31% and the Stability (Liver microsomes [9]) was “Stable”. For the same compound, the bioavailability [10] was 33%, the concentration at 1 h (B1 bradykinin receptor [11]) was 1 µM and the Stability [12] was “Stable”. The bioavailability [13] was 34%, the half-life [14] was 0.4 h and the Activity (Mus musculus [15]) was “inactive”. The AD90 (Rhesus monkey) was 0.047 mg/kg, the clearance [16] was 9 mL/min/kg and the Stability [17] was “Stable”. For the same compound, the Stability (Liver microsomes [18]) was “Stable”, the clearance [19] was 40 mL/min/kg and the Stability [20] was “Stable”. The clearance [21] was 13 mL/min/kg, the concentration at 1 h (B1 bradykinin receptor [22]) was 5 µM and the half-life [23] was 1.8 h. The Stability [24] was “Stable”.
